Source: PubChem BioAssay (several laboratories)
Hck Nef HTS = blocks Nef-activated human Hck kinase. P08631. Recombinant Hck-YEEI plus Nef, Z-Lyte FRET kinase assay. inhibition, % at 20 µM. 220,000 tested, 0.68% active. AID 463187;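 active means Hck-Nef kinase inhibition above about 50%, limit read from the data; inactive means inhibition below that limit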;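 further: 0% = DMSO with Hck plus Nef and 100% = Hck alone without Nef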
Runt-SMMHC FRET = Runt domain-CBFb-SMMHC interaction inhibition; Q01196+Q13951; Cerulean-Runt/Venus-CBFb-SMMHC FRET ratio 530/480, 1 h; inhibition, % at 20 µM; 220,000 tested, 0.74% active;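 active means mean inhibition across duplicate retests at 20 µM reaching about 50%, limit read from the data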;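 further: 0% = DMSO wells and 100% = wells with excess untagged CBFb-SMMHC; inhibitors lower the FRET ratio by blocking Runt binding to CBFb-SMMHC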
Target sequence (Q01196 whole entry, looked up, the tested form may be a part): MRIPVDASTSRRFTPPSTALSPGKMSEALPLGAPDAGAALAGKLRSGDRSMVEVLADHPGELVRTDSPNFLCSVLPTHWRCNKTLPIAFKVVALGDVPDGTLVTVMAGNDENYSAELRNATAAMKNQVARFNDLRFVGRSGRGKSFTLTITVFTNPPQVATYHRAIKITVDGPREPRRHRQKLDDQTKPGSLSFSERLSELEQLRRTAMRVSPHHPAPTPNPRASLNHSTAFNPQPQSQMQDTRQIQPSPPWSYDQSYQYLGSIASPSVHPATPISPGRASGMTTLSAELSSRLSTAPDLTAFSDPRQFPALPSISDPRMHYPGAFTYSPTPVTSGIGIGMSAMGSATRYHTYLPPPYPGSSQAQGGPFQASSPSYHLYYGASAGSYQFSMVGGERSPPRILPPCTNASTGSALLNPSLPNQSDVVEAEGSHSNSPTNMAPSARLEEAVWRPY
Target sequence (Q13951 whole entry, looked up, the tested form may be a part): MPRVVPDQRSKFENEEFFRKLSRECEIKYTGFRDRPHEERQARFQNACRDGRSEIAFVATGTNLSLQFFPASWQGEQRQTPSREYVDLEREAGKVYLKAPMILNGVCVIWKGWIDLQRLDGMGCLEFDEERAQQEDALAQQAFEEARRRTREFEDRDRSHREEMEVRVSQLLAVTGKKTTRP
eIF4E 4G PPI = inhibitors of eIF4E and eIF4G interaction in translation initiation. inhibition, % at 21.7 µM. P63073+Q04637. 220,000 tested, 0.37% active. TR-FRET eIF4E-eIF4GI(517-606) binding, 2 h;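 active means inhibition above about 30%, limit read from the data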;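 further: 0% = full FRET control wells and 100% = background wells lacking eIF4GI fragment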
Runt-CBFb FRET = inhibitors of human RUNX1 Runt domain binding to CBFb | inhibition, % at 20 µM | 220,000 tested, 0.46% active | Q01196+Q13951 | Cerulean-Runt/Venus-CBFb FRET ratio 530/480, 1 h;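 active means inhibition over about 50% at 20 µM in the single-dose screen, limit read from the data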;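 further: 0% = DMSO wells and 100% = excess unlabeled CBFb competitor control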
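Assay system: Cerulean-Runt domain fusion protein, energy donor; Signal: fluorescence energy transfer, 422 nm excitation, 530/480 nm emission; Timing: 1 h compound exposure, room temperature; Control set: unlabeled CBFb; Medium: Tris buffer pH 7.5 with salts and BSA; Compound: single test concentration of 20 µM, 1% DMSO final; Probe or stimulus: Venus-CBFb 100 nM.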
PERK inhibitor = inhibitors of human PERK kinase; CHO PERK-DD fusion, SEAP luminescence translation reporter; inhibition, % at 5.6 µM; 220,000 tested, 0.17% active;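 active means inhibition above the mean inhibition of all tested compounds plus 3 SD, set separately per screening campaign, cut at about 2.9% in these data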;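 further: PERK kinase domain activated by AP20187 dimerizer at 100 nM; 0% = DMSO with dimerizer and 100% = rapamycin at 8.4 µM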
RanGTP-Impb inh = inhibitors of RanGTP-importin-beta interaction, primary screen, biochemical, FRET, CFP-Ran, YFP-importin-beta, homogeneous; inhibition, % (test concentration not listed); 300,000 tested, 1.1% active; cell-free CFP-Ran/YFP-importin-beta FRET ratio;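 active means more than half of the replicate wells show a fall in the fluorescence ratio signal beyond about 16%, limit read from the data, passing the limit was not always enough; inconclusive means exactly half of the replicate wells pass the set limit; inactive means fewer than half of replicates pass the limit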;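 further: 0% = DMSO wells and 100% = Ran loaded with GDP instead of GTP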
Hck Nef conf = confirmation of Hck-Nef kinase inhibitors; calls only at 10 µM; 1,300 tested, 28% active; shares compounds with Hck Nef HTS; AID 463188; Recombinant Hck-YEEI:Nef, Z-Lyte FRET kinase assay;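 active means average inhibition of at least 50%, with Z-scores no higher than 3 in both the phospho-tyrosine peptide and fluorescence counterscreens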
* hit, by the source's call; i = inactive; ? = inconclusive; · = not tested or not shown; + = active, no number. Rows were chosen to be rich in hits. Some 2.2% of all compounds tested hit in one or more screens of this group.

SMILES | Hck Nef HTS | Runt-SMMHC FRET | eIF4E 4G PPI | Runt-CBFb FRET | PERK inhibitor | RanGTP-Impb inh | Hck Nef conf
O=C(CCN1CCN(c2ccccc2)CC1)N/N=C/c1ccc(O)c(O)c1O | 53* | 4 | 14 | 14 | 1 | -4 | i
O=C(O)c1ccc(Nc2c3ccccc3nc3ccccc23)cc1 | · | · | · | · | · | 20* | ·
Cc1ccc(/C=C2/SC(=S)N(c3ccc(S(=O)(=O)Nc4nccs4)cc3)C2=O)cc1 | 59* | -13 | -4 | -3 | 1 | 0 | i
CCOc1cc(/C=C2\SC(=S)N(C(C(=O)O)c3ccccc3)C2=O)ccc1O (stereo not drawn) | 63* | -162 | 6 | -47 | -1 | -19 | i
Cc1cc2oc(C(=O)Nc3ccc(S(=O)(=O)Nc4nccs4)cc3)cc(=O)c2cc1Cl | 9 | -14 | 2 | -14 | 1 | -3 | ·
O=C(Nc1ccccc1)N1CCSc2cc(Cl)ccc21 | 0 | 0 | 0 | 1 | 3.1* | 4 | ·
Cc1cc2nc(-c3ccc(SCC(=O)Nc4ccc(S(=O)(=O)NC5CC5)cc4)nc3)[nH]c2cc1C | 87* | -7 | 6 | -6 | 0 | 0 | +
Cc1ccc(-c2nnn(CC(=O)N(c3ccccc3)C(C(=O)NC3CCCC3)c3ccco3)n2)o1 (stereo not drawn) | 0 | 4 | -22 | 0 | 1 | ? | ·
CCOC(=O)C1(Cc2cccc(OC)c2)CCN(Cc2cnc(C)s2)CC1 | -1 | -1 | 1 | 2 | 0 | 45* | ·
NC(=S)n1[nH]c(-c2ccc([N+](=O)[O-])cc2)c(N=Nc2ccc(Cl)cc2)c1=O | 71* | -10 | 9 | -4 | 0 | · | +
Cc1ccc2nc(N3CCN(C)CC3)c(C#N)cc2c1 | 5 | 12 | 9 | 4 | 1 | 6 | ·
CN(C(=O)c1ccc2c(c1)OCCO2)c1c(N)n(Cc2ccccc2)c(=O)[nH]c1=O | · | · | · | · | · | 3 | ·
COc1ccc2oc(=N)c(C(=O)Nc3ccc(C)cc3)cc2c1 | · | · | · | · | · | -2 | ·
CC1(C)Cc2c(C#N)c(NCC3CCCO3)nc(-c3ccco3)c2CO1 (stereo not drawn) | 56* | 6 | 5 | 11 | 0 | 9 | i
CCN1CCN(C(=O)c2cc3c(=O)n4ccccc4nc3s2)CC1 | · | · | · | · | · | 12 | ·
Cc1ccc(C)c(NC(=O)Cn2nc(-c3ccccc3)nc2-c2ccccc2)c1 | 59* | -7 | -28 | -3 | 0 | -1 | i
CCn1cnc2c1c(=O)n(CC(=O)OC(C)C(N)=O)c(=O)n2Cc1ccccc1 (stereo not drawn) | · | · | · | · | · | 4 | ·
Cc1ccc(O)c(-c2cc(-c3ccccc3C)[nH]n2)c1 | 52* | -1 | 4 | 0 | 0 | -2 | +
CCOC(=O)CSC(=S)NC(=O)c1ccc(OC)cc1 | 57* | 7 | 15 | -4 | 0 | 0 | i
COC(=O)CCCC1=CC2=CC(=O)C(C)(OC(=O)c3cccs3)C(=O)C2=CN1Cc1ccccc1 (stereo not drawn) | 6 | 2 | -3 | 1 | · | 0 | ·
N#CCCN(C(=O)CSc1nc2nc(-c3cccs3)cc(C(F)(F)F)c2c(=O)[nH]1)c1ccccc1 | -3 | 5 | -1 | -6 | 1 | 2 | ·
COc1ccccc1/C=C/C=c1\sc2nc(=O)c(Cc3ccccc3)nn2c1=O | 81* | -51 | 18 | -1 | -1 | 1 | +
CCCc1cc(=O)oc2cc(C)cc(OCC(=O)NCCCn3ccnc3)c12 | · | · | · | · | · | -1 | ·
O=C(O)c1c2c(nc3ccccc13)/C(=C/c1c(F)cccc1F)CCC2 | · | · | · | · | · | 75* | ·
O=C(Nc1cccc(S(=O)(=O)NC2=NCCC2)c1)c1cc(-c2ccco2)nc2ccccc12 | 87* | -7 | 48* | 9 | 3.2* | -6 | +
SMILES | Hck Nef HTS | Runt-SMMHC FRET | eIF4E 4G PPI | Runt-CBFb FRET | PERK inhibitor | RanGTP-Impb inh | Hck Nef conf
CCOc1ccc(N=CC2=C(O)CC(c3ccco3)CC2=O)cc1 (stereo not drawn) | 6 | 3 | -3 | 0 | 0 | -2 | ·
Cc1ccc(/C=C/c2ccc(=O)n(Cc3ccc(Cl)cc3Cl)n2)cc1 | 7 | -4 | -3 | -4 | 3.0* | -2 | ·
Fc1cccc(-n2c(-c3cccs3)nc3nc4ccccc4nc32)c1 | 59* | -134 | 9 | -114 | 1 | -9 | i
CC(C)NC(=S)n1cc(C(=O)c2cc(Cl)cc(Cl)c2O)cn1 | · | · | · | · | · | 21* | ·
CC(=O)c1nnn(-c2ccc(F)cc2F)c1C | 6 | -3 | -10 | -1 | 1 | 4 | ·
Cc1cccc(NC(=O)c2cc3cc([N+](=O)[O-])ccc3s2)n1 | 51* | -4 | 2 | -3 | 1 | ? | i
O=c1c(Cl)c(NCCO)cnn1-c1cccc(Cl)c1 | -1 | 0 | -9 | 0 | 0 | -4 | ·
CCOc1cc(N2CCOCC2)c(OCC)cc1NC(=O)c1ccc2ccccc2n1 | 64* | -2 | 11 | 2 | -1 | -2 | i
CCOc1ccc2nc(Cl)c(C3CC(c4ccco4)=NN3S(C)(=O)=O)cc2c1 (stereo not drawn) | -23 | -2 | -1 | 6 | 0 | -4 | ·
CCOC(=O)c1c(NS(=O)(=O)c2cccc(OC)c2)sc2c1CCC2 | 7 | 69* | 4 | -15 | 2 | -29 | ·
COC(=O)c1nc2nc(-c3cccs3)cc(C(F)(F)F)n2n1 | 13 | 30 | 0 | 8 | 2 | 3 | ·
CCN(C(=O)Cc1ccccc1OC)c1nnc(-c2ccncc2)s1 | -1 | 3 | -6 | · | 0 | 0 | ·
O=C(NC(Cc1ccccc1)C(=O)O)/C(=C\c1ccc(Br)cc1)NC(=O)c1ccc(Br)o1 (stereo not drawn) | · | · | · | · | · | 12 | ·
COc1ccc(C(=O)Nc2cccc(/C=C/c3nc4ccccc4c(=O)[nH]3)c2)cc1 | 56* | 2 | -16 | -4 | 0 | 0 | i
O=C(CN1CCOc2ccccc21)NCc1ccco1 | 2 | -1 | 0 | 4 | 0 | ? | ·
Cc1[nH]c(=O)[nH]c(=O)c1S(=O)(=O)Nc1ccc(F)cc1Cl | · | · | · | · | · | 0 | ·
Cc1ccc(CNc2nc(N)c([N+](=O)[O-])c(NCc3ccccc3)n2)cc1 | 1 | 3 | 3 | -1 | 0 | -4 | ·
O=c1[nH]c(CSc2nc(-c3ccccc3)cs2)nc2ccccc12 | 4 | 4 | -3 | 0 | 0 | -1 | ·
CC(C)COC(=O)c1ccccc1N1C(=O)C2C3CCC(C3)C2C1=O (stereo not drawn) | 4 | 1 | 20 | -2 | 1 | 3 | ·
